# In ChEMBL document CHEMBL5661986, “Discovery of the SMYD3 Inhibitor BAY-6035 Using Thermal Shift Assay (TSA)-Based High-Throughput Screening” (SLAS Discov, 2021):
# Active and inactive are the calls of the source. No cut-off for these calls is given here.
# Tests used:
# [1] = molecular target: T1, Histone-lysine N-methyltransferase SMYD3 (Homo sapiens) (UniProt Q9H7B4); assay: Binding affinity to recombinant human SMYD3 expressed in Escherichia coli assessed as change in enthalpy at 0.3 mM by isothermal titration calorimetry
# T1 sequence (whole entry): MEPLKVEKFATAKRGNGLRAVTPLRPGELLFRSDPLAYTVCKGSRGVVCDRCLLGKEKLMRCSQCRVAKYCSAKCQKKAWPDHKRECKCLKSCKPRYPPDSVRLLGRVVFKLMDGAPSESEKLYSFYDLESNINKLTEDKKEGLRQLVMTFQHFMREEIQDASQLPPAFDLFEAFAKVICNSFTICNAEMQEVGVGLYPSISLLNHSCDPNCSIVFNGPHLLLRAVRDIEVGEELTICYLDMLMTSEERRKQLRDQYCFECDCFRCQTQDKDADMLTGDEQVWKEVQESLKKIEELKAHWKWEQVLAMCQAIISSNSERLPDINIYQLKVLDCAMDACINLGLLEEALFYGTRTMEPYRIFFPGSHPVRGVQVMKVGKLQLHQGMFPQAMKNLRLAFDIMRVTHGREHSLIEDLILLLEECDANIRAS
# Outline: (§1)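 Syringe held compound at 0.3 mM in 20 mM HEPES pH 7.4, 150 mM NaCl, 0.005% Tween 20, 2.5% DMSO; eight 4 µL injections at 180 s intervals into SMYD3.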
# [2] = species on record: Homo sapiens; assay: Selectivity ratio of IC50 for recombinant human SMYD3 to the IC50 for inhibition of SMYD3- dependent MAP3K2 methylation
# [3] = molecular target: Histone-lysine N-methyltransferase SETD2 (Homo sapiens) (UniProt Q9BYW2); assay: Inhibition of SETD2 (unknown origin)
# [4] = molecular target: T1, Histone-lysine N-methyltransferase SMYD3 (Homo sapiens); assay: Binding affinity to recombinant human SMYD3 expressed in Escherichia coli assessed as change in gibbs binding free energy by isothermal titration calorimetry; outline: as §1
# [5] = molecular target: T1, Histone-lysine N-methyltransferase SMYD3 (Homo sapiens); assay: Binding affinity to biotinylated SMYD3 (unknown origin) assessed as association rate constant (Kon) using S-adenosyl-l-methionine as substrate by surface plasmon resonance analysis
# Outline: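 Biotinylated SMYD3 (aa 1–428) captured (~4700 RU) on streptavidin chip, empty reference flow cell; 25 °C; running buffer 20 mM HEPES pH 7.4, 150 mM NaCl, 3 mM EDTA, 0.05% Tween-20, 2% DMSO, plus 50 µM SAM. Single-cycle kinetics, five concentrations 25–2000 nM, 60 s contact, 300 s dissociation, 30 µL/min; triplicate.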
# [6] = molecular target: T2, Histone-lysine N-methyltransferase SMYD3 (Homo sapiens, UniProt Q9H7B4); assay: Binding affinity to recombinant human SMYD3 expressed in Escherichia coli at varying 3H SAM substrate concentration of upto 3.5 uM with 10 fold Km concentration by scintillation proximity assay
# T2 sequence (Q9H7B4 whole entry): T1 sequence (whole entry)
# Outline: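 SPA, 10 nM SMYD3 methylating biotinylated MAP3K2 249–273 peptide with 3H-SAM in 20 mM Tris pH 9, 2.5 mM DTT, 0.01% Triton X-100; 40 min, 23 °C, GuHCl quench.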
# [7] = molecular target: RNA 5'-monophosphate methyltransferase (Homo sapiens) (UniProt Q7Z5W3); assay: Inhibition of BCDIN3D (unknown origin)
# Sequence of RNA 5'-monophosphate methyltransferase (Homo sapiens) (Q7Z5W3 whole entry): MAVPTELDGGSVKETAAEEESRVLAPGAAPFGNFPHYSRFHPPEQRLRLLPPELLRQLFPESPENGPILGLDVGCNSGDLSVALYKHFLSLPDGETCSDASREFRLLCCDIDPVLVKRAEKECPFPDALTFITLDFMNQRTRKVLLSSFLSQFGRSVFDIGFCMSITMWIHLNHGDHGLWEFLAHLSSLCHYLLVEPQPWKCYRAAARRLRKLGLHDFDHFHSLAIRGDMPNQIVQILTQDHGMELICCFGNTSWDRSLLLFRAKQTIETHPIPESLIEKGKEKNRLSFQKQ
# [8] = molecular target: DNMT3A2/3L complex (Homo sapiens) (UniProt Q9Y6K1+Q9UJW3); assay: Inhibition of DNMT3A/DNMT3L (unknown origin); assay type: protein-complex assay
# [9] = molecular target: Histone-lysine N-methyltransferase, H3 lysine-79 specific (Homo sapiens) (UniProt Q8TEK3); assay: Inhibition of DOT1L (unknown origin)
# [10] = molecular target: Histone-lysine N-methyltransferase EHMT2 (Homo sapiens) (UniProt Q96KQ7); assay: Inhibition of G9a (unknown origin)
# Sequence of Histone-lysine N-methyltransferase EHMT2 (Homo sapiens) (Q96KQ7 whole entry): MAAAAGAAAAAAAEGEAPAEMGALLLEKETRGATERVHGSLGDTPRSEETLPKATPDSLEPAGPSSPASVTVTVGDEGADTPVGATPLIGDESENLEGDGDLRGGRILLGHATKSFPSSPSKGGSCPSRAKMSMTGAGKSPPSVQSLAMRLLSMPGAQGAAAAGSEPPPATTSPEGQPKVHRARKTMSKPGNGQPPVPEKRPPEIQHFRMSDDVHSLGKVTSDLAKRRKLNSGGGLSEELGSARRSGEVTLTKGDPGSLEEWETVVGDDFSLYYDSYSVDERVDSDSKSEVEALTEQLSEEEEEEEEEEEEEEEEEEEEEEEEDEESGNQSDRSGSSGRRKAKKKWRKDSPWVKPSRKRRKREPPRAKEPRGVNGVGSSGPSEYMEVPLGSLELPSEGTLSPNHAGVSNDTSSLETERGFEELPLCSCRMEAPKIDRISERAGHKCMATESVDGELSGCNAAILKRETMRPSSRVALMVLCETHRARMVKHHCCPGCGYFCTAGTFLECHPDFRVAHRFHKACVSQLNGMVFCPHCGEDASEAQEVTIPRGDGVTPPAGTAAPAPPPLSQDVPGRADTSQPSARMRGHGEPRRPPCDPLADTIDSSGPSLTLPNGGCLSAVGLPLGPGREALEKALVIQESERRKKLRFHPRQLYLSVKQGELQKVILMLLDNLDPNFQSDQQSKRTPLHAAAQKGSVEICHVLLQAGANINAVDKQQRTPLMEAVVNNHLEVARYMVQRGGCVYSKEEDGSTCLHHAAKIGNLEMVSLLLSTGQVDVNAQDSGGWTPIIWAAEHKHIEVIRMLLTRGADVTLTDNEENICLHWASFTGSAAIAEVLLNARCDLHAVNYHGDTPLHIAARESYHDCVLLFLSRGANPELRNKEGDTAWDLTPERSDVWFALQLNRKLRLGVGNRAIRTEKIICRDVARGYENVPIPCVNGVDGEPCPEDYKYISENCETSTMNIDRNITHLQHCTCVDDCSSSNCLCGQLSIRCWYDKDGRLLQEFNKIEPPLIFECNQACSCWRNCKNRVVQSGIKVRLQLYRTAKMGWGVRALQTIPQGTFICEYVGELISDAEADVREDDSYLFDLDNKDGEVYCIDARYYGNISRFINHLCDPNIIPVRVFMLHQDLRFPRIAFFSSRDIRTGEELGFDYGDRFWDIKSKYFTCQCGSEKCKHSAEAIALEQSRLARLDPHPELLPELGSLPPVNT
# [11] = species on record: Homo sapiens; assay: Inhibition of GLP (unknown origin)
# [12] = molecular target: Protein arginine N-methyltransferase 5 (Homo sapiens) (UniProt O14744); assay: Inhibition of PRMT5 (unknown origin)
# Sequence of Protein arginine N-methyltransferase 5 (Homo sapiens) (O14744 whole entry): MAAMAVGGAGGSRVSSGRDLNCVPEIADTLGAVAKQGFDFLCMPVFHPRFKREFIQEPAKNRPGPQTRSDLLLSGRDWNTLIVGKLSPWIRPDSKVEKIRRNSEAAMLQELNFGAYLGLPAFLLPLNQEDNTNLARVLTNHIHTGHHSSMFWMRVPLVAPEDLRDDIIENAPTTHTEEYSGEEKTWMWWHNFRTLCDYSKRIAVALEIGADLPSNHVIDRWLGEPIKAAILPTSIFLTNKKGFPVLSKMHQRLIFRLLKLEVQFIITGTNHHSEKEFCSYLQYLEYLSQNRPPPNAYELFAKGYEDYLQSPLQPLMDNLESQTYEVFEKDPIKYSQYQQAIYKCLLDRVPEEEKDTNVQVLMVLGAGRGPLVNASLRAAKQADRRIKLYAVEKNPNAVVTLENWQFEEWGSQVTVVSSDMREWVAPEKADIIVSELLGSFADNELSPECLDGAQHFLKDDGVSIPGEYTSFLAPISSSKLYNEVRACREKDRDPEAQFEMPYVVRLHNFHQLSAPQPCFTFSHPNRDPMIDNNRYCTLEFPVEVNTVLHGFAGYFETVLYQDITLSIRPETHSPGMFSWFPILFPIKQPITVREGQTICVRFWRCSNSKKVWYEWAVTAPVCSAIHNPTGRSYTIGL
# [13] = molecular target: Protein arginine N-methyltransferase 6 (Homo sapiens) (UniProt Q96LA8); assay: Inhibition of PRMT6 (unknown origin)
# Sequence of Protein arginine N-methyltransferase 6 (Homo sapiens) (Q96LA8 whole entry, looked up): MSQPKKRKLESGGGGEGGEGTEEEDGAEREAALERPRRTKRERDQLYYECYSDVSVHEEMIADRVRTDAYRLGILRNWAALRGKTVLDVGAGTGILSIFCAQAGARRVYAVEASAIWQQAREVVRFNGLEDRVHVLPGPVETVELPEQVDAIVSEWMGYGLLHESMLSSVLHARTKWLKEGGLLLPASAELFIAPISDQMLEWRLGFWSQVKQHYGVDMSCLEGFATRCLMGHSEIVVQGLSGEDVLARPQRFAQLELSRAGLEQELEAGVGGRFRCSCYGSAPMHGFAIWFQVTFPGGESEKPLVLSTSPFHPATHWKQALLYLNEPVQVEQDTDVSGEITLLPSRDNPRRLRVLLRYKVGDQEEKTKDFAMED
# [14] = molecular target: N-lysine methyltransferase KMT5A (Homo sapiens) (UniProt Q9NQR1); assay: Inhibition of SETD8 (unknown origin)
# Sequence of N-lysine methyltransferase KMT5A (Homo sapiens) (Q9NQR1 whole entry): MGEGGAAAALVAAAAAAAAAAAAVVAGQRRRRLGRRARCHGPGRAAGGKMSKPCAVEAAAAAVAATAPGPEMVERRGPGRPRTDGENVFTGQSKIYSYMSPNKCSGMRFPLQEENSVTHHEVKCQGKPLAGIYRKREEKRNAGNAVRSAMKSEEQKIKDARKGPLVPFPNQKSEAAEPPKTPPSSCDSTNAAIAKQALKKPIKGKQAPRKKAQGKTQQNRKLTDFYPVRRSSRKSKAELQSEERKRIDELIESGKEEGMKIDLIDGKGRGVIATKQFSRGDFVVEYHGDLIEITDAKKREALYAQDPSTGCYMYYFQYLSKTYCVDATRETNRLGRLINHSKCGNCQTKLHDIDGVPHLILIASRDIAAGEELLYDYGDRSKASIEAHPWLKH
# [15] = molecular target: Histone-lysine N-methyltransferase SUV39H2 (Homo sapiens) (UniProt Q9H5I1); assay: Inhibition of SUV39H2 (unknown origin)
# Sequence of Histone-lysine N-methyltransferase SUV39H2 (Homo sapiens) (Q9H5I1 whole entry): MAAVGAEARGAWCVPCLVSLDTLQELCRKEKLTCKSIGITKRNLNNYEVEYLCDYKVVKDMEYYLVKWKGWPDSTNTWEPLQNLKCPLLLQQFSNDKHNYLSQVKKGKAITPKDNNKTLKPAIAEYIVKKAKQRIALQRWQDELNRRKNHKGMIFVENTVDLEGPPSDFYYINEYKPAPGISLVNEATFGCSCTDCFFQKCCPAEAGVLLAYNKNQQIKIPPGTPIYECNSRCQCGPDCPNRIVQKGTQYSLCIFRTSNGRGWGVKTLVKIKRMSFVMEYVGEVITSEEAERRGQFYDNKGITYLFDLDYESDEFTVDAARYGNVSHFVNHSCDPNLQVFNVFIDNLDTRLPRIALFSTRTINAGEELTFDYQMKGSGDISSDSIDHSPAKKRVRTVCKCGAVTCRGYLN
# [16] = molecular target: Histone-lysine N-methyltransferase KMT5B (Homo sapiens) (UniProt Q4FZB7); assay: Inhibition of SUV420H1 (unknown origin)
# [17] = molecular target: Cyclin-dependent kinase 2/cyclin E1 (Homo sapiens, UniProt P24941); assay: Inhibition of CDK2/CyclinE (unknown origin) in presence of ATP; assay type: protein-complex assay
# [18] = molecular target: Mitogen-activated protein kinase 7 (Homo sapiens, UniProt Q13164); assay: Inhibition of GST-tagged ERK5 catalytic domain (unknown origin) in presence of ATP
# [19] = molecular target: Dual specificity tyrosine-phosphorylation-regulated kinase 1A (Homo sapiens, UniProt Q13627); assay: Inhibition of human DYRK1a
# [20] = molecular target: Interleukin-1 receptor-associated kinase 1 (Homo sapiens, UniProt P51617); assay: Inhibition of IRAK1 (unknown origin) in presence of ATP
# Sequence of Interleukin-1 receptor-associated kinase 1 (P51617 whole entry): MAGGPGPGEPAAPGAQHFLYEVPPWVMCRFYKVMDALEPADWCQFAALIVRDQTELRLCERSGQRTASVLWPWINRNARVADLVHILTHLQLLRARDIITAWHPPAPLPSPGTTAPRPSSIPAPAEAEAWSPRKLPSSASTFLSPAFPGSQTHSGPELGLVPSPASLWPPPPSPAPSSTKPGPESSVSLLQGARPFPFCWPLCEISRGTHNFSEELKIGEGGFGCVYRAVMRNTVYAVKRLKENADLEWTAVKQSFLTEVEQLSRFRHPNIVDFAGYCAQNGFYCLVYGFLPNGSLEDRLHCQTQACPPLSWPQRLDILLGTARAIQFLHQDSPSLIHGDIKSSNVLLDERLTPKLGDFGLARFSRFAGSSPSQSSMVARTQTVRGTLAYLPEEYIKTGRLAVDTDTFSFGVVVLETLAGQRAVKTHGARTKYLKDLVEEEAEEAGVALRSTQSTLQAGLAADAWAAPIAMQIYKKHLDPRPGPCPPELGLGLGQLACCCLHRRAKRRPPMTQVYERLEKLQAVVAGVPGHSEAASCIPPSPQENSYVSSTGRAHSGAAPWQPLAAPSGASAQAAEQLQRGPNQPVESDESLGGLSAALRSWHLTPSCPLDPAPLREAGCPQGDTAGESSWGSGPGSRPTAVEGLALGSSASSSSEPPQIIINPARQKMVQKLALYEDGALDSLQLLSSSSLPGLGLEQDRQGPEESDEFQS
# [21] = molecular target: Dual specificity mitogen-activated protein kinase kinase 5 (Homo sapiens, UniProt Q13163); assay: Inhibition of MEK5 (unknown origin) by competition binding assay
# Sequence of Dual specificity mitogen-activated protein kinase kinase 5 (Q13163 whole entry): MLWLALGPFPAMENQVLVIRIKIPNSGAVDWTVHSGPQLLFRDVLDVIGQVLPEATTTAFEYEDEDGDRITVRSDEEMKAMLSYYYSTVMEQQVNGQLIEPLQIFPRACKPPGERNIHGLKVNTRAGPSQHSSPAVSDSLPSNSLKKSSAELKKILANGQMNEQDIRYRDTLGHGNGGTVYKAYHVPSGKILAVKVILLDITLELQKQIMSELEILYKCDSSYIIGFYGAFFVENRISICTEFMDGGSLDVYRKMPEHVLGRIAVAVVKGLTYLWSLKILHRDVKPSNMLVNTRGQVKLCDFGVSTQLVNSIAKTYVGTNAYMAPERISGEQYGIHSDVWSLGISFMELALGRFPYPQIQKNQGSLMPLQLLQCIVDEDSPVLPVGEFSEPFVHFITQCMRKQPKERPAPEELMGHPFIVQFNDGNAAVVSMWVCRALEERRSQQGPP
# [22] = molecular target: Mitogen-activated protein kinase 14 (Homo sapiens, UniProt Q16539); assay: Inhibition of p38alpha (unknown origin) by competition binding assay
# Sequence of Mitogen-activated protein kinase 14 (Q16539 whole entry): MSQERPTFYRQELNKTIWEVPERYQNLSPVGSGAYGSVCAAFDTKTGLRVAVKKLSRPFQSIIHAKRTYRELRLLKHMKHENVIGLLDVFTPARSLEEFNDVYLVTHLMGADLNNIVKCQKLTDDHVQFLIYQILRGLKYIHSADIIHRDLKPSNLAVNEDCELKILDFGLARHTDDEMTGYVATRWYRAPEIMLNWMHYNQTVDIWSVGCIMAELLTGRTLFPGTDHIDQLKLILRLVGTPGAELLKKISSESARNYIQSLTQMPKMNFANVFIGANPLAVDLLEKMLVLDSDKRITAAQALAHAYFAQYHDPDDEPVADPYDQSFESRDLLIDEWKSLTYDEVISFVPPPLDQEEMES
# [23] = molecular target: Platelet-derived growth factor receptor beta (Homo sapiens, UniProt P09619); assay: Inhibition of PDGFR beta (unknown origin)
# [24] = molecular target: High affinity nerve growth factor receptor (Homo sapiens, UniProt P04629); assay: Inhibition of human TRK-A
# [25] = test system: HaCaT; assay: Antiproliferative activity against human HaCaT cells assessed as inhibition of cell viability measured for 3 to 5 days by alamar blue staining based assay; assay type: functional
# [26] = test system: HGC-27; assay: Antiproliferative activity against human HGC-27 cells assessed as inhibition of cell viability measured for 3 to 5 days by alamar blue staining based assay; assay type: functional
# [27] = test system: Hs-578T; assay: Antiproliferative activity against human Hs-578T cells assessed as inhibition of cell viability measured for 3 to 5 days by alamar blue staining based assay; assay type: functional
# [28] = test system: HT-29; assay: Antiproliferative activity against human HT-29 cells assessed as inhibition of cell viability measured for 3 to 5 days by alamar blue staining based assay; assay type: functional
# [29] = test system: Jurkat; assay: Antiproliferative activity against human Jurkat cells assessed as inhibition of cell viability measured for 3 to 5 days by alamar blue staining based assay; assay type: functional
# [30] = test system: MDA-MB-231; assay: Antiproliferative activity against human MDA-MB-231 cells assessed as inhibition of cell viability measured for 3 to 5 days by alamar blue staining based assay; assay type: functional
# [31] = Antiproliferative activity against human NCI-H2110 cells assessed as inhibition of cell viability measured for 3 to 5 days by alamar blue staining based assay; assay type: functional
# [32] = test system: PaTu 8988t; assay: Antiproliferative activity against human PaTu 8988t cells assessed as inhibition of cell viability measured for 3 to 5 days by alamar blue staining based assay; assay type: functional
smiles,measurement,setting,value
C[C@H]1CC(=O)Nc2cc(C(=O)NCCC3CC3)ccc2N1C(=O)N1CC2CC2C1 (some centres not stated),deltaH,[1],-4.2 kcal/mol
same,Ratio IC50,[2],2
same,inhibition,[3],inactive
same,deltaG,[4],-9.2 kcal/mol
same,Ka,[5],3.1 10^5/M/s
same,IC50,[6],Not Active
same,inhibition,[7],inactive
same,inhibition,[8],inactive
same,inhibition,[9],inactive
same,inhibition,[10],inactive
same,inhibition,[11],inactive
same,inhibition,[12],inactive
same,inhibition,[13],inactive
same,inhibition,[14],inactive
same,inhibition,[15],inactive
same,inhibition,[16],inactive
same,IC50,[17],> 20 µM
same,IC50,[18],> 20 µM
same,IC50,[19],> 20 µM
same,IC50,[20],> 20 µM
same,IC50,[21],> 20 µM
same,IC50,[22],> 20 µM
same,IC50,[23],> 20 µM
same,IC50,[24],> 20 µM
same,IC50,[25],> 10 µM
same,IC50,[26],> 10 µM
same,IC50,[27],> 10 µM
same,IC50,[28],> 10 µM
same,IC50,[29],> 10 µM
same,IC50,[30],> 10 µM
same,IC50,[31],> 10 µM
same,IC50,[32],> 10 µM
